Data set [1] deals with Human alphaherpesvirus 3. As to the kind of experiment: Antiviral activity against thymidine kinase deficient Varicella zoster virus 07-1 infected in human HEL cells assessed as reduction in virus-induced cytopathogenic effect measured after 3 days coulter counter method. Format: functional, organism-based. The settings on record: Human alphaherpesvirus 3, 07-1, HEL, 72 h.

The nature of data set [2]: Cytotoxicity against human HEL cells assessed as concentration required to cause visible alteration in cell morphology incubated for 3 days by coulter counter method. It is filed as cell-based. The settings on record: time 3 day. A digest of the protocol:
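MCC scored by microscopy in confluent HEL cell cultures as the lowest compound concentration that causes a visible change in cell morphology.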

Data set [3] has as its system Human alphaherpesvirus 3. As to the kind of experiment: Antiviral activity against thymidine kinase positive Varicella zoster virus OKA infected in human HEL cells assessed as reduction in virus-induced cytopathogenic effect measured after 3 days coulter counter method. Format: functional, organism-based. The conditions noted are these: Human alphaherpesvirus 3, OKA, 72 h. For orientation: Cytopathic effects are the visible damage that an infection or toxin causes in cultured cells.

Another data set relates to HEL. As to the kind of experiment: Cytotoxicity against human HEL cells assessed as reduction in cell growth incubated for 3 days by coulter counter method. Format: cell-based. The settings on record: 72 h, time 3 day. A digest of the protocol:
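HEL cells were seeded at 5 × 10^3 cells/well and allowed to grow for 24 h. Medium containing varying compound concentrations was then added, and cells were incubated 3 days at 37 °C. Cell number was counted with a Coulter counter.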

A short description of data set [4]: Selectivity index, ratio of CC50 for human HEL cells to EC50 for thymidine kinase positive Varicella zoster virus OKA infected in human HEL cells. Format: toxicity, cell-based. The conditions noted are these: read-out: Ratio CC50/EC50. A digest of the protocol:
(§1)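 VZV plaque reduction in confluent HEL cells: 20 PFU input, 1–2 h adsorption, then unbound virus removed and cells given varying compound concentrations in duplicate. EC50 is the concentration halving plaque number. […] SI = CC50/EC50.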

A short description of data set [5]: Selectivity ratio of EC50 for thymidine kinase deficient Varicella zoster virus 07-1 infected in human HEL cells to EC50 for thymidine kinase positive Varicella zoster virus OKA infected in human HEL cells. It is filed as functional.
Data set [6] can be described thus: Selectivity index, ratio of CC50 for human HEL cells to EC50 for thymidine kinase deficient Varicella zoster virus 07-1 infected in human HEL cells. Format: toxicity, cell-based. The conditions noted are these: read-out: Ratio CC50/EC50. A digest of the protocol:
as §1

pEC50: −log10 of the molar value. A value given as a limit tells only on which side of the number the result lay.

For orientation: pEC50 means −log10 of the EC50, conventionally taken in molar units. On to `COCC#Cc1c(-c2ccc(C)cc2)oc2nc(=O)n([C@H]3C[C@H](OC(C)=O)[C@@H](COC(C)=O)O3)cc12`, for which the negative-log EC50 (pEC50) in the data set on Human alphaherpesvirus 3 [1] is 4.35; in the data set with Human alphaherpesvirus 3 [3] it was 4.70. Also, in data set [2], the MCC at 72 h is greater than 100 µM.
For orientation: CC50 means the concentration giving 50% cytotoxicity. On to `CC(=O)OC[C@H]1O[C@@H](n2cc3c(C#CC4(O)c5ccccc5-c5ccccc54)c(-c4ccc(C)cc4)oc3nc2=O)C[C@@H]1OC(C)=O`, for which, in the data set with HEL, the CC50 came to 2.36 µM. Moreover, the negative logarithm of the EC50 (pEC50) in the data set with Human alphaherpesvirus 3 [1] is 5.12; in the data set with Human alphaherpesvirus 3 [3], 5.89. The MCC at 72 h in data set [2] amounted to 100 µM. For the same compound, in data set [4], the selectivity ratio was no more than 1.
As to `CC(=O)OC[C@H]1O[C@@H](n2cc3c(C#CCCN4C(=O)c5ccccc5C4=O)c(-c4ccc(C)cc4)oc3nc2=O)C[C@@H]1OC(C)=O`, the pEC50 with Human alphaherpesvirus 3 [1] was 4.42; in the data set on Human alphaherpesvirus 3 [3] it was 4.51. The MCC at 72 h in data set [2] was found to be 100 µM.
For the compound `CC(=O)OC[C@H]1O[C@@H](n2cc3c(C#CCCO)c(-c4ccc(C)cc4)oc3nc2=O)C[C@@H]1OC(C)=O`, the pEC50 was less than 4.00 in the data set with Human alphaherpesvirus 3 [1] and 4.12 in the data set with Human alphaherpesvirus 3 [3]. The MCC at 72 h in data set [2] was greater than 100 µM.
In the case of `CC(=O)OC[C@H]1O[C@@H](n2cc3c(C#Cc4ccc(C)cc4)c(-c4ccc(C)cc4)oc3nc2=O)C[C@@H]1OC(C)=O`, in the data set on HEL, the CC50 amounted to 8.77 µM. In addition, the pEC50 in the data set on Human alphaherpesvirus 3 [1] is 4.96; in the data set with Human alphaherpesvirus 3 [3], 5.16. For the same compound, in data set [2], the MCC at 72 h came to 60 µM. Moreover, the selectivity ratio in data set [4] was no more than 1.
As for `CCCCCc1ccc(-c2oc3nc(=O)n([C@H]4C[C@H](OC(C)=O)[C@@H](COC(C)=O)O4)cc3c2C#Cc2ccc(C)cc2)cc1`, the pEC50 with Human alphaherpesvirus 3 [1] was less than 4.70; with Human alphaherpesvirus 3 [3], 5.12. Further, in data set [2], the MCC at 72 h was 100 µM.
Regarding `O=c1[nH]c(=O)n([C@H]2C[C@H](O)[C@@H](CO)O2)cc1/C=C/Br` [BRIVUDINE], in the data set with HEL, the CC50 is greater than 300 µM. Also, the pEC50 with Human alphaherpesvirus 3 [1] was 4.92. The MCC at 72 h in data set [2] is greater than 300 µM.
Take `CC(=O)OC[C@H]1O[C@@H](n2cc3c(C#CCO)c(-c4ccc(C)cc4)oc3nc2=O)C[C@@H]1OC(C)=O`: the values for the negative-log EC50 (pEC50) with Human alphaherpesvirus 3 [1] and with Human alphaherpesvirus 3 [3] were less than 4.00 and 4.17, respectively. Further, the MCC at 72 h in data set [2] was greater than 100 µM.
For `CCCCCc1ccc(C#Cc2c(-c3ccc(C)cc3)oc3nc(=O)n([C@H]4C[C@H](OC(C)=O)[C@@H](COC(C)=O)O4)cc23)cc1` the same measures were less than 5.40, less than 5.40 and 20 µM.
As for `CCCCCc1ccc(-c2oc3nc(=O)n([C@H]4C[C@H](OC(C)=O)[C@@H](COC(C)=O)O4)cc3c2C#CCCO)cc1`, in the data set on HEL, the CC50 stood at 2.66 µM. The figures for the negative logarithm of the EC50 (pEC50) in the data set with Human alphaherpesvirus 3 [1] and in the data set with Human alphaherpesvirus 3 [3] were 4.89 and 5.40, respectively. Besides, the MCC at 72 h in data set [2] was 100 µM. The selectivity ratio in data set [4] is no more than 1.
`CCCCCc1ccc(-c2oc3nc(=O)n([C@H]4C[C@H](OC(C)=O)[C@@H](COC(C)=O)O4)cc3c2C#CCO)cc1`: in the data set on HEL, the cytotoxic concentration (CC50) was found to be 3.8 µM. Further, the negative-log EC50 (pEC50) was 4.89 in the data set on Human alphaherpesvirus 3 [1] and 5.12 with Human alphaherpesvirus 3 [3]. In data set [2], the MCC at 72 h was found to be 100 µM. Moreover, in data set [4], the selectivity ratio was no more than 1.
Regarding `CC(=O)OCC#Cc1c(-c2ccc(C)cc2)oc2nc(=O)n([C@H]3C[C@H](OC(C)=O)[C@@H](COC(C)=O)O3)cc12`, the pEC50 was 4.00 with Human alphaherpesvirus 3 [1] and less than 4.00 in the data set on Human alphaherpesvirus 3 [3]. The MCC at 72 h in data set [2] was greater than 100 µM.
`CC(=O)OC[C@H]1O[C@@H](n2cc3c(C#CCCCCn4c5ccccc5c5ccccc54)c(-c4ccc(C)cc4)oc3nc2=O)C[C@@H]1OC(C)=O`: the CC50 in the data set on HEL turned out to be 6.22 µM. Further, the pEC50 was 4.88 in the data set on Human alphaherpesvirus 3 [1] and 5.14 with Human alphaherpesvirus 3 [3]. Also, in data set [2], the MCC at 72 h was found to be 100 µM. The selectivity ratio in data set [4] was no more than 1.
`CCCCCc1ccc(C#Cc2c(-c3ccc(CCCCC)cc3)oc3nc(=O)n([C@H]4C[C@H](OC(C)=O)[C@@H](COC(C)=O)O4)cc23)cc1`: in data set [5], the “Ratio EC50” value turned out to be 6. Besides, in the data set on HEL, the CC50 is greater than 100 µM. The pEC50 was 5.05 with Human alphaherpesvirus 3 [1] and 5.82 in the data set on Human alphaherpesvirus 3 [3]. For the same compound, the MCC at 72 h in data set [2] was determined as 100 µM. The selectivity ratio was 11 in data set [6] and 67 in data set [4].
`Nc1nc2c(ncn2COCCO)c(=O)[nH]1` [ACYCLOVIR]: in the data set with HEL, the half-maximal cytotoxic concentration (CC50) was greater than 300 µM. The MCC at 72 h in data set [2] is greater than 440 µM.

The values above are taken from ChEMBL document CHEMBL4732054, “Extension of furopyrimidine nucleosides with 5-alkynyl substituent: Synthesis, high fluorescence, and antiviral effect in the absence of free ribose hydroxyl groups” (Eur J Med Chem, 2021).
